Assays:
[1] = Drug excretion in SCID mouse xenografted with human HT-29 cells at 0.37 MBq/mouse, iv measured at 4 hrs using 177Lu labelled compound by gamma counter analysis; format: ADME, organism-based; conditions: in vivo
Outline: (§1)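 Female SCID mice bearing s.c. flank HT-29 xenografts (5 × 10^6 cells in Matrigel, ~80 mm3). Given 10 μCi (0.37 MBq) 177Lu conjugate i.v. by tail vein; groups sacrificed at 4, 24, 72 h. Tissues weighed and gamma-counted as %ID/g, excretion as %ID; n = 5, mean ± SD. Blocking arms: colchicine 1 mg/kg i.p. beforehand, or D-lysine 40 mg/kg co-injected.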

[2] = Drug uptake in blood of SCID mouse xenografted with human HT-29 cells at 0.37 MBq/mouse, iv measured at 4 hrs using 177Lu labelled compound by gamma counter analysis; format: ADME, organism-based; conditions: in vivo; outline: as §1
[3] = Drug uptake in stomach of SCID mouse xenografted with human HT-29 cells at 0.37 MBq/mouse, iv measured at 4 hrs using 177Lu labelled compound by gamma counter analysis; format: ADME, organism-based; conditions: in vivo
Outline: (§2)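 Female SCID mice (5 weeks old) received s.c. flank HT-29 cells (5 × 10^6 in Matrigel). At ~80 mm3, two weeks later, mice were randomized and given 10 μCi (0.37 MBq) of purified 177Lu conjugate i.v. by tail vein. Mice were killed at 4, 24 or 72 h. Tissues were weighed and gamma counted as %ID/g, mean ± SD, n = 5. Tumor-to-tissue ratios were calculated.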

[4] = Drug uptake in spleen of SCID mouse xenografted with human HT-29 cells at 0.37 MBq/mouse, iv measured at 4 hrs using 177Lu labelled compound by gamma counter analysis; format: ADME, organism-based; conditions: in vivo; outline: as §2
[5] = Drug uptake in kidney of SCID mouse xenografted with human HT-29 cells at 0.37 MBq/mouse, iv measured at 4 hrs using 177Lu labelled compound by gamma counter analysis; format: ADME, organism-based; conditions: in vivo
Outline: (§3)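 Female SCID mice (5 weeks) bore s.c. flank xenografts of HT-29 cells (5 × 10^6 in Matrigel), used at about 80 mm3 (two weeks) and randomized. Each mouse received 10 μCi (0.37 MBq) of HPLC-purified 177Lu-conjugate via tail vein. Tissues were excised, weighed and gamma-counted, expressed as %ID/g; mean ± SD, n = 5.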

[6] = Drug uptake in bone of SCID mouse xenografted with human HT-29 cells at 0.37 MBq/mouse, iv measured at 4 hrs using 177Lu labelled compound by gamma counter analysis; format: ADME, organism-based, Bone element; conditions: in vivo; outline: as §3
[7] = Drug uptake in lung of SCID mouse xenografted with human HT-29 cells at 0.37 MBq/mouse, iv measured at 24 hrs using 177Lu labelled compound by gamma counter analysis; format: ADME, organism-based; conditions: in vivo; outline: as §3
[8] = Drug uptake in SCID mouse xenografted with human HT-29 cells assessed as tumour retention level at 0.37 MBq/mouse, iv measured at 4 hrs using 177Lu labelled compound by gamma counter analysis; format: ADME, organism-based; conditions: in vivo; outline: as §1
[9] = Drug uptake in kidney of SCID mouse xenografted with human HT-29 cells at 0.37 MBq/mouse, iv measured at 24 hrs using 177Lu labelled compound by gamma counter analysis; format: ADME, organism-based; conditions: in vivo; outline: as §3
[10] = Drug uptake in muscle of SCID mouse xenografted with human HT-29 cells at 0.37 MBq/mouse, iv measured at 24 hrs using 177Lu labelled compound by gamma counter analysis; format: ADME, organism-based, Muscle tissue; conditions: in vivo; outline: as §3
[11] = Drug uptake in bone of SCID mouse xenografted with human HT-29 cells at 0.37 MBq/mouse, iv measured at 24 hrs using 177Lu labelled compound by gamma counter analysis; format: ADME, organism-based, Bone element; conditions: in vivo; outline: as §1
[12] = Drug excretion in SCID mouse xenografted with human HT-29 cells at 0.37 MBq/mouse, iv measured at 24 hrs using 177Lu labelled compound by gamma counter analysis; format: ADME, organism-based; conditions: in vivo; outline: as §1
[13] = Drug uptake in pancreas of SCID mouse xenografted with human HT-29 cells at 0.37 MBq/mouse, iv measured at 72 hrs using 177Lu labelled compound by gamma counter analysis; format: ADME, organism-based; conditions: in vivo; outline: as §3
[14] = Drug uptake in spleen of SCID mouse xenografted with human HT-29 cells at 0.37 MBq/mouse, iv measured at 72 hrs using 177Lu labelled compound by gamma counter analysis; format: ADME, organism-based; conditions: in vivo; outline: as §2
[15] = Drug uptake in muscle of SCID mouse xenografted with human HT-29 cells at 0.37 MBq/mouse, iv measured at 72 hrs using 177Lu labelled compound by gamma counter analysis; format: ADME, organism-based, Muscle tissue; conditions: in vivo; outline: as §3
[16] = Drug uptake in brain of SCID mouse xenografted with human HT-29 cells at 0.37 MBq/mouse, iv measured at 72 hrs using 177Lu labelled compound by gamma counter analysis; format: ADME, organism-based; conditions: in vivo; outline: as §3
[17] = 1-Octanol-PBS buffer distribution coefficient, log D of natEu labelled compound at pH 7.4 by time resolved fluorescence analysis; format: physicochemical
Outline: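 natEu-labelled conjugate (300 μg) in 0.2 mL PBS pH 7.4 partitioned against 0.2 mL 1-octanol; 100 μL aliquots from each layer dried under vacuum and taken up in water. Time-resolved fluorescence read at 590 nm with 380 nm excitation, and LogD7.4 calculated from the two layers.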

[18] = Drug uptake in membrane of human HT-29 cells measured after 240 mins using 177Lu labelled compound by gamma counter method relative to control; format: ADME, cell-based; conditions: ht-29, 4 h
Outline: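 HT-29 cells (~1 × 10^6 in 1 mL medium) were incubated with 177Lu-conjugate (100,000 cpm) at 37 °C and sampled at 15–240 min. After medium washes, surface-bound activity was stripped with pH 2.8 glycine-HCl/NaCl buffer, and the internalized fraction was taken from the 1% SDS lysate. Fractions were gamma-counted as % of total added activity; mean ± SD, n = 3.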

[19] = Ratio of drug uptake in SCID mouse xenograted with human HT-29 cells assessed as tumour retention to drug uptake in spleen of SCID mouse xenografted with human HT-29 cells measured after 24 hrs using 177Lu labelled compound; format: ADME, tissue-based, Tumor/Spleen; outline: as §2
[20] = Ratio of drug uptake in SCID mouse xenograted with human HT-29 cells assessed as tumour retention to drug uptake in small intestine of SCID mouse xenografted with human HT-29 cells measured after 24 hrs using 177Lu labelled compound; format: ADME, tissue-based, Tumor/Small intestine; outline: as §2
[21] = Ratio of drug uptake in SCID mouse xenograted with human HT-29 cells assessed as tumour retention to drug uptake in large intestine of SCID mouse xenografted with human HT-29 cells measured after 24 hrs using 177Lu labelled compound; format: ADME, tissue-based, Tumor/Large intestine; outline: as §2
[22] = Ratio of drug uptake in SCID mouse xenograted with human HT-29 cells assessed as tumour retention to drug uptake in lung of SCID mouse xenografted with human HT-29 cells measured after 72 hrs using 177Lu labelled compound; format: ADME, tissue-based, Tumor/Lung; outline: as §2
[23] = Ratio of drug uptake in SCID mouse xenograted with human HT-29 cells assessed as tumour retention to drug uptake in liver of SCID mouse xenografted with human HT-29 cells measured after 72 hrs using 177Lu labelled compound; format: ADME, tissue-based, Tumor/Liver; outline: as §2
[24] = Ratio of drug uptake in SCID mouse xenograted with human HT-29 cells assessed as tumour retention to drug uptake in small intestine of SCID mouse xenografted with human HT-29 cells measured after 72 hrs using 177Lu labelled compound; format: ADME, tissue-based, Tumor/Small intestine; outline: as §2
[25] = Ratio of drug uptake in SCID mouse xenograted with human HT-29 cells assessed as tumour retention to drug uptake in kidney of SCID mouse xenografted with human HT-29 cells measured after 72 hrs using 177Lu labelled compound; format: ADME, tissue-based, Tumor/Kidney; outline: as §2

Row | Drug excretion [1] [%ID] | Drug uptake [2] [% ID/g] | Drug uptake [3] [% ID/g] | Drug uptake [4] [% ID/g] | Drug uptake [5] [% ID/g] | Drug uptake [6] [% ID/g] | Drug uptake [7] [% ID/g] | Drug uptake [8] [% ID/g] | Drug uptake [9] [% ID/g] | Drug uptake [10] [% ID/g] | Drug uptake [11] [% ID/g] | Drug excretion [12] [%ID] | Drug uptake [13] [% ID/g] | Drug uptake [14] [% ID/g] | Drug uptake [15] [% ID/g] | Drug uptake [16] [% ID/g] | logD [17] | Drug uptake [18] | Ratio [19] | Ratio [20] | SMILES | other results
1 | 75 | 0.01 | 0.27 | 1 | 57 | 0.18 | 0.25 | 5.6 | 39 | 0.05 | 0.15 | 84.7 | 0.08 | 0.8 | 0.01 | 0.01 | -3.71 | Not Active | – | – | Cc1cc(O)cc(C)c1C[C@H](NC(=O)[C@@H]1CCCN1C(=O)[C@H](CCCNC(=N)N)NC(=O)[C@H](CCCNC(=N)N)N(C)C(=O)[C@@H]1CCCN1C(=O)[C@H](CCCCN)NC(=O)[C@@H](CO)NC(=O)[C@@H](CO)NC(=O)[C@@H](CO)NC(=O)[C@H](Cc1cn(CCNC(=O)[C@H](CCCNC(=N)N)NC(=O)[C@H](CC(C)C)NC(=O)CCC(=O)O)nn1)NC(=O)CN1CCN(CC(=O)O)CCN(CC(=O)O)CCN(CC(=O)O)CC1)C(=O)N[C@H](C(=O)N[C@@H](CC(C)C)C(=O)O)C(C)(C)C | –
2 | 70 | 0.02 | 0.34 | 1.4 | 67 | 0.8 | 0.45 | 6.4 | 80 | 0.04 | 1.1 | 69 | 0.15 | 1.9 | 0.03 | 0.02 | -3.69 | Not Active | 4 | 2 | Cc1cc(O)cc(C)c1C[C@H](NC(=O)[C@@H]1CCCN1C(=O)[C@H](CCCNC(=N)N)NC(=O)[C@H](CCCNC(=N)N)N(C)C(=O)[C@@H]1CCCN1C(=O)[C@H](CCCCN)NC(=O)[C@@H](CO)NC(=O)[C@@H](CO)NC(=O)[C@@H](CO)NC(=O)[C@H](Cc1cn(CCNC(=O)[C@H](CCCNC(=N)N)NC(=O)[C@H](CC(C)C)NC(=O)C2OC2C(=O)O)nn1)NC(=O)CN1CCN(CC(=O)O)CCN(CC(=O)O)CCN(CC(=O)O)CC1)C(=O)N[C@H](C(=O)N[C@@H](CC(C)C)C(=O)O)C(C)(C)C (some centres undefined) | Ratio [21]: 6; Ratio [22]: 10; Ratio [23]: 5.9; Ratio [24]: 1.7; Ratio [25]: 0.09
3 | 36.6 | 0.83 | 1.6 | 19 | 64 | 2.6 | 2.2 | 8.4 | 55 | 0.38 | 1.8 | 56 | 0.68 | 18 | 0.12 | 0.01 | – | – | – | – | Cc1cc(O)cc(C)c1C[C@H](NC(=O)[C@@H]1CCCN1C(=O)[C@H](CCCNC(=N)N)NC(=O)[C@H](CCCNC(=N)N)N(C)C(=O)[C@@H]1CCCN1C(=O)[C@H](CCCCN)NC(=O)[C@@H](CO)NC(=O)[C@@H](CO)NC(=O)[C@@H](CO)NC(=O)[C@H](Cc1cn(CC(=O)N[C@H](CO)C(=O)N[C@H](CO)C(=O)N[C@H](CO)C(=O)NCC(=O)NCCCC[C@H](NC(=O)[C@H](Cc2ccccc2)NC(=O)OCc2ccccc2)C(=O)NCCc2ccccc2)nn1)NC(=O)CN1CCN(CC(=O)O)CCN(CC(=O)O)CCN(CC(=O)O)CC1)C(=O)N[C@H](C(=O)N[C@@H](CC(C)C)C(=O)O)C(C)(C)C | –
4 | 16.6 | 1.22 | 1.7 | 16.1 | 58.2 | 1.6 | 6 | 7.8 | 62 | 0.35 | 1.5 | 35 | 0.6 | 17 | 0.15 | 0.02 | -2.1 | 2% | 0.7 | 2 | Cc1cc(C)c(C(=O)OCC(=O)[C@H](CCCCNC(=O)CNC(=O)[C@@H](CO)NC(=O)[C@@H](CO)NC(=O)[C@@H](CO)NC(=O)Cn2cc(C[C@H](NC(=O)CN3CCN(CC(=O)O)CCN(CC(=O)O)CCN(CC(=O)O)CC3)C(=O)N[C@H](CO)C(=O)N[C@H](CO)C(=O)N[C@H](CO)C(=O)N[C@@H](CCCCN)C(=O)N3CCC[C@H]3C(=O)N(C)[C@@H](CCCNC(=N)N)C(=O)N[C@@H](CCCNC(=N)N)C(=O)N3CCC[C@H]3C(=O)N[C@@H](Cc3c(C)cc(O)cc3C)C(=O)N[C@H](C(=O)N[C@@H](CC(C)C)C(=O)O)C(C)(C)C)nn2)NC(=O)[C@H](Cc2ccccc2)NC(=O)OCc2ccccc2)c(C)c1 | Ratio [21]: 5; Ratio [22]: 2.6; Ratio [23]: 0.6; Ratio [24]: 0.9; Ratio [25]: 0.09

From ChEMBL document CHEMBL4350999, “Enhanced tumor retention of NTSR1-targeted agents by employing a hydrophilic cysteine cathepsin inhibitor” (Eur J Med Chem, 2019)
